From ChEMBL document CHEMBL3124885, “Discovery of 7-tetrahydropyran-2-yl chromans: β-site amyloid precursor protein cleaving enzyme 1 (BACE1) inhibitors that reduce amyloid β-protein (Aβ) in the central nervous system” (J Med Chem, 2014)
Values after ≈ are worked out from the molar mass of the structure shown.

Experiments:
[1] = Drug uptake in Hartley guinea pig CSF at 60 mg/kg, po measured at 3 hrs; format: ADME, organism-based, Cavia porcellus, Cerebrospinal fluid; parameters: dose 60 mg/kg, route oral; conditions: read-out: Drug uptake
In short: (§1)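 Male Hartley guinea pigs, oral dosing (CMC/Tween/citrate suspension or PEG/EtOH/H₂O solution), six or eight animals per cohort; CSF drug concentration (nM) measured at each time point.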

[2] = Solubility of the compound at pH 7.2; format: physicochemical; conditions: buffer
[3] = Ratio of unbound drug level in brain to plasma in Hartley guinea pig at 30 mg/kg, po measured at 3 hrs; format: ADME, organism-based, Cavia porcellus; parameters: dose 30 mg/kg, route oral; conditions: brain and plasma (unbound), read-out: K(p,uu,brain)
In short: (§2)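 Male Hartley guinea pigs given single oral doses of 30, 60 or 100 mg/kg in 1% CMC/0.5% Tween/5 mM citrate in H₂O, 6–8 animals per cohort. Plasma, brain and CSF sampled at 1–12 h; free brain to free plasma ratio computed.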

[4] = Ratio of unbound drug level in brain to plasma in Hartley guinea pig at 100 mg/kg, po measured at 3 hrs; format: ADME, organism-based, Cavia porcellus; parameters: dose 100 mg/kg, route oral; conditions: brain and plasma (unbound), read-out: K(p,uu,brain); in short: as §2
Rattus norvegicus = assay: Hepatic clearance in Sprague-Dawley rat at 3 mg/kg, iv; format: ADME, organism-based, Liver; parameters: dose 3 mg/kg, route intravenous; conditions: in vivo
In short: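 Male Sprague–Dawley rats, 3 per cohort, iv 3 mg/kg in 30% captisol/5 mM citrate in saline; po 60 mg/kg in 1% CMC/0.5% Tween/5 mM citrate in H₂O.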

Plasma [5] = assay: Unbound plasma concentration in Sprague-Dawley rat at 60 mg/kg, po measured at 3 hrs; format: ADME, organism-based; parameters: dose 60 mg/kg, route oral; conditions: in vivo
In short: (§3)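 Male Sprague-Dawley rats were given a single 60 mg/kg oral dose in 1% CMC/0.5% Tween/5 mM citrate in H₂O. Free plasma concentration was determined at 1, 3, 5, 8 and 12 h. Brain, CSF and CSF Aβ₁₋₄₀ were sampled at the same times.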

[6] = Ratio of unbound drug level in brain to plasma in Hartley guinea pig at 60 mg/kg, po measured at 12 hrs; format: ADME, organism-based, Cavia porcellus; parameters: dose 60 mg/kg, route oral; conditions: brain and plasma (unbound), read-out: K(p,uu,brain); in short: as §2
Plasma [7] = assay: Unbound plasma concentration in Sprague-Dawley rat at 60 mg/kg, po measured at 8 hrs; format: ADME, organism-based; parameters: dose 60 mg/kg, route oral; conditions: in vivo; in short: as §3
[8] = Ratio of unbound drug level in brain to plasma in Sprague-Dawley rat at 60 mg/kg, po measured at 8 hrs; format: ADME, organism-based; parameters: dose 60 mg/kg, route oral; conditions: brain and plasma (unbound), read-out: K(p,uu,brain)
In short: (§4)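 Male Sprague–Dawley rats dosed 60 mg/kg po in 1% CMC/0.5% Tween/5 mM citrate in H₂O; plasma, brain and CSF taken at 1, 3, 5, 8 and 12 h; unbound plasma and brain levels and their ratio determined.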

Plasma [9] = assay: Unbound plasma concentration in Sprague-Dawley rat at 60 mg/kg, po measured at 12 hrs; format: ADME, organism-based; parameters: dose 60 mg/kg, route oral; conditions: in vivo; in short: as §3
[10] = Fraction unbound in Hartley guinea pig brain at 100 mg/kg, po measured at 3 hrs; format: ADME, organism-based, Cavia porcellus; parameters: dose 100 mg/kg, route oral; conditions: in vivo
[11] = Drug uptake in Hartley guinea pig CSF at 60 mg/kg, po measured at 1 hr; format: ADME, organism-based, Cavia porcellus, Cerebrospinal fluid; parameters: dose 60 mg/kg, route oral; conditions: read-out: Drug uptake; in short: as §1
[12] = Ratio of unbound drug level in brain to plasma in Hartley guinea pig at 60 mg/kg, po measured at 8 hrs; format: ADME, organism-based, Cavia porcellus; parameters: dose 60 mg/kg, route oral; conditions: brain and plasma (unbound), read-out: K(p,uu,brain); in short: as §2
Cavia porcellus = assay: Hepatic clearance in Hartley guinea pig at 3 mg/kg, iv; format: ADME, organism-based, Liver; parameters: dose 3 mg/kg, route intravenous; conditions: in vivo
Mus musculus = assay: Hepatic clearance in CD-1 mouse at 3 mg/kg, iv; format: ADME, organism-based, Liver; parameters: dose 3 mg/kg, route intravenous; conditions: in vivo
In short: (§5)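 Male CD-1 mice, 3 per cohort, dosed 3 mg/kg iv and 10 mg/kg po; plasma drawn at 1 and 4 h, brains harvested from oral groups only. Formulations varied by compound: 40% PEG 400/10% EtOH/50% H₂O; 30% captisol in H₂O; iv 50 mM citrate in saline (pH 4); po 1% CMC/0.5% Tween/5 mM citrate in H₂O.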

Brain [13] = assay: Fraction unbound in Sprague-Dawley rat brain at 60 mg/kg, po measured at 12 hrs; format: ADME, organism-based; parameters: dose 60 mg/kg, route oral; conditions: in vivo; in short: as §4
[14] = Ratio of unbound drug level in brain to plasma in Sprague-Dawley rat at 60 mg/kg, po measured at 3 hrs; format: ADME, organism-based; parameters: dose 60 mg/kg, route oral; conditions: brain and plasma (unbound), read-out: K(p,uu,brain); in short: as §4
[15] = Ratio of unbound drug level in brain to plasma in Hartley guinea pig at 60 mg/kg, po measured at 1 hr; format: ADME, organism-based, Cavia porcellus; parameters: dose 60 mg/kg, route oral; conditions: brain and plasma (unbound), read-out: K(p,uu,brain); in short: as §2
[16] = Unbound plasma concentration in Hartley guinea pig at 60 mg/kg, po measured at 8 hrs; format: ADME, organism-based, Cavia porcellus; parameters: dose 60 mg/kg, route oral; conditions: in vivo
In short: (§6)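 Male Hartley guinea pigs were dosed orally at 30, 60 or 100 mg/kg, with six or eight animals per cohort. The vehicle was either a suspension in 1% CMC/0.5% Tween/5 mM citrate in H₂O or a 40/10/50 PEG/EtOH/H₂O solution, depending on compound. Unbound plasma concentration was sampled at 1–12 h post-dose alongside brain, CSF and CSF Aβ₁₋₄₀.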

[17] = Drug uptake in Hartley guinea pig CSF at 30 mg/kg, po measured at 3 hrs; format: ADME, organism-based, Cavia porcellus, Cerebrospinal fluid; parameters: dose 30 mg/kg, route oral; conditions: read-out: Drug uptake; in short: as §1
[18] = Intrinsic clearance in CD-1 mouse hepatocytes at 2 uM after 60 to 120 mins; format: ADME, cell-based, Hepatocyte; conditions: read-out: CLH
[19] = Ratio of unbound drug level in brain to plasma in Hartley guinea pig at 60 mg/kg, po measured at 3 hrs; format: ADME, organism-based, Cavia porcellus; parameters: dose 60 mg/kg, route oral; conditions: brain and plasma (unbound), read-out: K(p,uu,brain); in short: as §2
[20] = Intrinsic clearance in Sprague-Dawley rat hepatocytes at 2 uM after 60 to 120 mins; format: ADME, cell-based, Hepatocyte; conditions: read-out: CLH
[21] = Ratio of unbound drug level in brain to plasma in Sprague-Dawley rat at 60 mg/kg, po measured at 5 hrs; format: ADME, organism-based; parameters: dose 60 mg/kg, route oral; conditions: brain and plasma (unbound), read-out: K(p,uu,brain); in short: as §4
[22] = Fraction unbound in Hartley guinea pig brain at 60 mg/kg, po measured at 12 hrs; format: ADME, organism-based, Cavia porcellus; parameters: dose 60 mg/kg, route oral; conditions: in vivo
[23] = Ratio of unbound drug level in brain to plasma in Sprague-Dawley rat at 60 mg/kg, po measured at 1 hr; format: ADME, organism-based; parameters: dose 60 mg/kg, route oral; conditions: brain and plasma (unbound), read-out: K(p,uu,brain); in short: as §4
[24] = Fraction unbound in Hartley guinea pig brain at 30 mg/kg, po measured at 3 hrs; format: ADME, organism-based, Cavia porcellus; parameters: dose 30 mg/kg, route oral; conditions: in vivo
[25] = Drug uptake in Sprague-Dawley rat CSF at 60 mg/kg, po measured at 12 hrs; format: ADME, organism-based, Cerebrospinal fluid; parameters: dose 60 mg/kg, route oral; conditions: read-out: Drug uptake
In short: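 Male Sprague−Dawley rats dosed orally at 60 mg/kg in 1% CMC/0.5% Tween/5 mM citrate in H₂O; CSF compound concentration (nM) at 1–12 h.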

[26] = Ratio of unbound drug level in brain to plasma in Sprague-Dawley rat at 60 mg/kg, po measured at 12 hrs; format: ADME, organism-based; parameters: dose 60 mg/kg, route oral; conditions: brain and plasma (unbound), read-out: K(p,uu,brain); in short: as §4
[27] = Ratio of unbound drug level in brain to plasma in Hartley guinea pig at 60 mg/kg, po measured at 5 hrs; format: ADME, organism-based, Cavia porcellus; parameters: dose 60 mg/kg, route oral; conditions: brain and plasma (unbound), read-out: K(p,uu,brain); in short: as §2
Plasma [28] = assay: Unbound plasma concentration in CD-1 mouse at 3 mg/kg, iv and 10 mg/kg, po measured at 4 hrs; format: ADME, organism-based; conditions: in vivo; in short: as §5
[29] = Unbound plasma concentration in Hartley guinea pig at 60 mg/kg, po measured at 12 hrs; format: ADME, organism-based, Cavia porcellus; parameters: dose 60 mg/kg, route oral; conditions: in vivo; in short: as §6
Brain [30] = assay: Fraction unbound in Sprague-Dawley rat brain at 60 mg/kg, po measured at 8 hrs; format: ADME, organism-based; parameters: dose 60 mg/kg, route oral; conditions: in vivo; in short: as §4

CN1C(=O)[C@]2(N=C1N)c1cc(-c3cccnc3F)ccc1O[C@H]1CCOC[C@@H]12
concentration at 3 h [1]: 23 nM | solubility [2]: 220 µg/mL (≈ 575 µM) | Kp uu at 3 h [3]: 1.6 | Kp uu at 3 h [4]: 1.3 | CLH (Rattus norvegicus): 30 mL/min/kg | Cp(f) (Plasma [5]): 2200 nM | Kp uu at 12 h [6]: > 3.7 | Cp(f) (Plasma [7]): 1700 nM | Kp uu at 8 h [8]: 0.049 | Cp(f) (Plasma [9]): 960 nM | Drug uptake(free) [10]: 50 nM | concentration at 1 h [11]: 69 nM | Kp uu at 8 h [12]: > 1.7 | CLH (Cavia porcellus): 110 mL/min/kg | CLH (Mus musculus): 41 mL/min/kg | Drug uptake(free) (Brain [13]): 46 nM | Kp uu at 3 h [14]: 0.03 | Kp uu at 1 h [15]: 0.14 | Cp(f) [16]: < 3 nM | concentration at 3 h [17]: 9.9 nM | CLint scaled at 2 µM [18]: 36 mL/min/kg | Kp uu at 3 h [19]: 1.5 | CLint scaled at 2 µM [20]: 35 mL/min/kg | Kp uu at 5 h [21]: 0.029 | Drug uptake(free) [22]: 11 nM | Kp uu at 1 h [23]: 0.022 | Drug uptake(free) [24]: 9.5 nM | concentration at 12 h [25]: 85 nM | Kp uu at 12 h [26]: 0.048 | Kp uu at 5 h [27]: 1.7 | Cp(f) (Plasma [28]): 78 nM | Cp(f) [29]: < 3 nM | Drug uptake(free) (Brain [30]): 84 nM
